Assay results: ChEMBL document CHEMBL5058577, “EUbOPEN Chemogenomics Library 2 (Multiplex)” (2022)

Test system: Fibroblast
Assay: Multiplex assay against human fibroblast
Assay type: toxicity, cell-based
Summary of the method: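 On a CQ1 microscope at 37°C and 5% CO2, live cells were imaged after compound addition. They had been stained at seeding with Hoechst33342, BioTracker Green Microtubule Cytoskeleton Dye, MitoTracker Red and Annexin V Alexa Fluor 680. CellPathfinder machine-learning gating assigned cells to Hoechst high-intensity objects or normal cells, normal cells to healthy, pyknosed or fragmented nuclei, and pyknosed cells to mitotic or apoptotic. Tubulin, mitochondrial-mass and membrane-permeability phenotypes are per cents of healthy-nucleus cells.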

[1] = 12 h, 1 µM, compound concentration 1 uM, replicate 1
[2] = 12 h, 1 µM, compound concentration 1 uM, replicate 2
[3] = 12 h, 10 µM, compound concentration 10 uM, replicate 1
[4] = 12 h, 10 µM, compound concentration 10 uM, replicate 2
[5] = 24 h, 1 µM, compound concentration 1 uM, replicate 1
[6] = 24 h, 1 µM, compound concentration 1 uM, replicate 2
[7] = 24 h, 10 µM, compound concentration 10 uM, replicate 1
[8] = 24 h, 10 µM, compound concentration 10 uM, replicate 2
[9] = 48 h, 1 µM, compound concentration 1 uM, replicate 1
[10] = 48 h, 1 µM, compound concentration 1 uM, replicate 2
[11] = 48 h, 10 µM, compound concentration 10 uM, replicate 1
[12] = 48 h, 10 µM, compound concentration 10 uM, replicate 2

COc1c(C)cc(NC(=O)c2nn(Cc3ccc(F)cc3)c3c2CN(C(=O)c2ccc[nH]2)C[C@]3(C)C(N)=O)cc1C
Population Apoptotic (%) [1]: 42%
Population Fragmented Nuclei (%) [1]: 21%
Population Healthy Nuclei (%) [1]: 58%
Population Hoechst High Intensity Objects (%) [1]: 2%
Population Membrane Permeable-Phenotype (%) [1]: 1%
Population Mitochondria Different-Phenotype (%) [1]: 18%
Population Mitotic Cells (%) [1]: 57%
Population Normal (%) [1]: 97%
Population Pyknosed Nuclei (%) [1]: 20%
Population Tubulin-Different-Phenotype (%) [1]: 64%
Total Cell Count [1]: 95
Population Apoptotic (%) [2]: 46%
Population Fragmented Nuclei (%) [2]: 16%
Population Healthy Nuclei (%) [2]: 51%
Population Hoechst High Intensity Objects (%) [2]: 3%
Population Membrane Permeable-Phenotype (%) [2]: 6%
Population Mitochondria Different-Phenotype (%) [2]: 11%
Population Mitotic Cells (%) [2]: 53%
Population Normal (%) [2]: 96%
Population Pyknosed Nuclei (%) [2]: 31%
Population Tubulin-Different-Phenotype (%) [2]: 72%
Total Cell Count [2]: 86
Population Apoptotic (%) [3]: 47%
Population Fragmented Nuclei (%) [3]: 12%
Population Healthy Nuclei (%) [3]: 58%
Population Hoechst High Intensity Objects (%) [3]: 1%
Population Membrane Permeable-Phenotype (%) [3]: 0%
Population Mitochondria Different-Phenotype (%) [3]: 25%
Population Mitotic Cells (%) [3]: 52%
Population Normal (%) [3]: 98%
Population Pyknosed Nuclei (%) [3]: 29%
Population Tubulin-Different-Phenotype (%) [3]: 90%
Total Cell Count [3]: 166
Population Apoptotic (%) [4]: 52%
Population Fragmented Nuclei (%) [4]: 29%
Population Healthy Nuclei (%) [4]: 38%
Population Hoechst High Intensity Objects (%) [4]: 2%
Population Membrane Permeable-Phenotype (%) [4]: 6%
Population Mitochondria Different-Phenotype (%) [4]: 30%
Population Mitotic Cells (%) [4]: 47%
Population Normal (%) [4]: 97%
Population Pyknosed Nuclei (%) [4]: 32%
Total Cell Count [4]: 115
Population Apoptotic (%) [5]: 66%
Population Fragmented Nuclei (%) [5]: 25%
Population Healthy Nuclei (%) [5]: 61%
Population Hoechst High Intensity Objects (%) [5]: 3%
Population Membrane Permeable-Phenotype (%) [5]: 1%
Population Mitochondria Different-Phenotype (%) [5]: 17%
Population Mitotic Cells (%) [5]: 33%
Population Normal (%) [5]: 96%
Population Pyknosed Nuclei (%) [5]: 12%
Population Tubulin-Different-Phenotype (%) [5]: 45%
Total Cell Count [5]: 96
Population Apoptotic (%) [6]: 48%
Population Fragmented Nuclei (%) [6]: 31%
Population Healthy Nuclei (%) [6]: 38%
Population Hoechst High Intensity Objects (%) [6]: 6%
Population Membrane Permeable-Phenotype (%) [6]: 8%
Population Mitotic Cells (%) [6]: 51%
Population Normal (%) [6]: 93%
Population Pyknosed Nuclei (%) [6]: 30%
Population Tubulin-Different-Phenotype (%) [6]: 67%
Total Cell Count [6]: 95
Population Apoptotic (%) [7]: 65%
Population Fragmented Nuclei (%) [7]: 14%
Population Healthy Nuclei (%) [7]: 64%
Population Hoechst High Intensity Objects (%) [7]: 3%
Population Membrane Permeable-Phenotype (%) [7]: 0%
Population Mitochondria Different-Phenotype (%) [7]: 47%
Population Mitotic Cells (%) [7]: 34%
Population Normal (%) [7]: 96%
Population Pyknosed Nuclei (%) [7]: 20%
Population Tubulin-Different-Phenotype (%) [7]: 90%
Total Cell Count [7]: 159
Population Apoptotic (%) [8]: 43%
Population Fragmented Nuclei (%) [8]: 30%
Population Healthy Nuclei (%) [8]: 47%
Population Hoechst High Intensity Objects (%) [8]: 4%
Population Membrane Permeable-Phenotype (%) [8]: 8%
Population Mitochondria Different-Phenotype (%) [8]: 26%
Population Mitotic Cells (%) [8]: 56%
Population Normal (%) [8]: 95%
Population Pyknosed Nuclei (%) [8]: 21%
Population Tubulin-Different-Phenotype (%) [8]: 82%
Total Cell Count [8]: 110
Population Apoptotic (%) [9]: 87%
Population Fragmented Nuclei (%) [9]: 29%
Population Healthy Nuclei (%) [9]: 61%
Population Hoechst High Intensity Objects (%) [9]: 7%
Population Membrane Permeable-Phenotype (%) [9]: 0%
Population Mitochondria Different-Phenotype (%) [9]: 10%
Population Mitotic Cells (%) [9]: 12%
Population Normal (%) [9]: 92%
Population Pyknosed Nuclei (%) [9]: 8%
Population Tubulin-Different-Phenotype (%) [9]: 45%
Total Cell Count [9]: 99
Population Apoptotic (%) [10]: 70%
Population Fragmented Nuclei (%) [10]: 34%
Population Healthy Nuclei (%) [10]: 45%
Population Hoechst High Intensity Objects (%) [10]: 5%
Population Membrane Permeable-Phenotype (%) [10]: 10%
Population Mitotic Cells (%) [10]: 29%
Population Normal (%) [10]: 94%
Population Pyknosed Nuclei (%) [10]: 19%
Population Tubulin-Different-Phenotype (%) [10]: 69%
Total Cell Count [10]: 91
Population Apoptotic (%) [11]: 60%
Population Fragmented Nuclei (%) [11]: 22%
Population Healthy Nuclei (%) [11]: 60%
Population Hoechst High Intensity Objects (%) [11]: 4%
Population Membrane Permeable-Phenotype (%) [11]: 0%
Population Mitochondria Different-Phenotype (%) [11]: 54%
Population Mitotic Cells (%) [11]: 39%
Population Normal (%) [11]: 95%
Population Pyknosed Nuclei (%) [11]: 17%
Population Tubulin-Different-Phenotype (%) [11]: 92%
Total Cell Count [11]: 166
Population Apoptotic (%) [12]: 77%
Population Fragmented Nuclei (%) [12]: 41%
Population Healthy Nuclei (%) [12]: 51%
Population Hoechst High Intensity Objects (%) [12]: 2%
Population Membrane Permeable-Phenotype (%) [12]: 3%
Population Mitochondria Different-Phenotype (%) [12]: 16%
Population Mitotic Cells (%) [12]: 22%
Population Normal (%) [12]: 97%
Population Pyknosed Nuclei (%) [12]: 7%
Population Tubulin-Different-Phenotype (%) [12]: 75%
Total Cell Count [12]: 122

CN(C)CCCc1cc(C(=O)Nc2ccc(-c3ccncc3)cc2)ccc1O.Cl.Cl
Population Apoptotic (%) [1]: 31%
Population Fragmented Nuclei (%) [1]: 15%
Population Healthy Nuclei (%) [1]: 65%
Population Hoechst High Intensity Objects (%) [1]: 4%
Population Membrane Permeable-Phenotype (%) [1]: 0%
Population Mitochondria Different-Phenotype (%) [1]: 7%
Population Mitotic Cells (%) [1]: 68%
Population Normal (%) [1]: 95%
Population Pyknosed Nuclei (%) [1]: 18%
Population Tubulin-Different-Phenotype (%) [1]: 22%
Total Cell Count [1]: 122
Population Apoptotic (%) [2]: 44%
Population Fragmented Nuclei (%) [2]: 22%
Population Healthy Nuclei (%) [2]: 52%
Population Hoechst High Intensity Objects (%) [2]: 2%
Population Membrane Permeable-Phenotype (%) [2]: 4%
Population Mitochondria Different-Phenotype (%) [2]: 4%
Population Mitotic Cells (%) [2]: 55%
Population Normal (%) [2]: 97%
Population Pyknosed Nuclei (%) [2]: 24%
Population Tubulin-Different-Phenotype (%) [2]: 40%
Total Cell Count [2]: 120
Population Apoptotic (%) [3]: 68%
Population Fragmented Nuclei (%) [3]: 33%
Population Healthy Nuclei (%) [3]: 58%
Population Hoechst High Intensity Objects (%) [3]: 7%
Population Membrane Permeable-Phenotype (%) [3]: 0%
Population Mitochondria Different-Phenotype (%) [3]: 15%
Population Mitotic Cells (%) [3]: 31%
Population Normal (%) [3]: 92%
Population Pyknosed Nuclei (%) [3]: 7%
Population Tubulin-Different-Phenotype (%) [3]: 43%
Total Cell Count [3]: 305
Population Apoptotic (%) [4]: 48%
Population Fragmented Nuclei (%) [4]: 31%
Population Healthy Nuclei (%) [4]: 51%
Population Hoechst High Intensity Objects (%) [4]: 4%
Population Membrane Permeable-Phenotype (%) [4]: 4%
Population Mitochondria Different-Phenotype (%) [4]: 6%
Population Mitotic Cells (%) [4]: 51%
Population Normal (%) [4]: 95%
Population Pyknosed Nuclei (%) [4]: 17%
Population Tubulin-Different-Phenotype (%) [4]: 45%
Total Cell Count [4]: 236
Population Apoptotic (%) [5]: 30%
Population Fragmented Nuclei (%) [5]: 16%
Population Healthy Nuclei (%) [5]: 66%
Population Hoechst High Intensity Objects (%) [5]: 1%
Population Membrane Permeable-Phenotype (%) [5]: 2%
Population Mitochondria Different-Phenotype (%) [5]: 3%
Population Mitotic Cells (%) [5]: 70%
Population Normal (%) [5]: 98%
Population Pyknosed Nuclei (%) [5]: 17%
Population Tubulin-Different-Phenotype (%) [5]: 25%
Total Cell Count [5]: 119
Population Apoptotic (%) [6]: 37%
Population Fragmented Nuclei (%) [6]: 22%
Population Healthy Nuclei (%) [6]: 50%
Population Hoechst High Intensity Objects (%) [6]: 4%
Population Membrane Permeable-Phenotype (%) [6]: 1%
Population Mitochondria Different-Phenotype (%) [6]: 7%
Population Mitotic Cells (%) [6]: 62%
Population Normal (%) [6]: 95%
Population Pyknosed Nuclei (%) [6]: 27%
Population Tubulin-Different-Phenotype (%) [6]: 45%
Total Cell Count [6]: 111
Population Apoptotic (%) [7]: 47%
Population Fragmented Nuclei (%) [7]: 30%
Population Healthy Nuclei (%) [7]: 63%
Population Hoechst High Intensity Objects (%) [7]: 6%
Population Membrane Permeable-Phenotype (%) [7]: 0%
Population Mitochondria Different-Phenotype (%) [7]: 11%
Population Mitotic Cells (%) [7]: 52%
Population Normal (%) [7]: 93%
Population Pyknosed Nuclei (%) [7]: 5%
Population Tubulin-Different-Phenotype (%) [7]: 40%
Total Cell Count [7]: 339
Population Apoptotic (%) [8]: 42%
Population Fragmented Nuclei (%) [8]: 31%
Population Healthy Nuclei (%) [8]: 53%
Population Hoechst High Intensity Objects (%) [8]: 4%
Population Membrane Permeable-Phenotype (%) [8]: 5%
Population Mitochondria Different-Phenotype (%) [8]: 5%
Population Mitotic Cells (%) [8]: 57%
Population Normal (%) [8]: 95%
Population Pyknosed Nuclei (%) [8]: 14%
Population Tubulin-Different-Phenotype (%) [8]: 42%
Total Cell Count [8]: 242
Population Apoptotic (%) [9]: 62%
Population Fragmented Nuclei (%) [9]: 28%
Population Healthy Nuclei (%) [9]: 59%
Population Hoechst High Intensity Objects (%) [9]: 0%
Population Membrane Permeable-Phenotype (%) [9]: 0%
Population Mitochondria Different-Phenotype (%) [9]: 1%
Population Mitotic Cells (%) [9]: 37%
Population Normal (%) [9]: 99%
Population Pyknosed Nuclei (%) [9]: 12%
Population Tubulin-Different-Phenotype (%) [9]: 29%
Total Cell Count [9]: 126
Population Apoptotic (%) [10]: 50%
Population Fragmented Nuclei (%) [10]: 23%
Population Healthy Nuclei (%) [10]: 54%
Population Hoechst High Intensity Objects (%) [10]: 8%
Population Membrane Permeable-Phenotype (%) [10]: 1%
Population Mitochondria Different-Phenotype (%) [10]: 5%
Population Mitotic Cells (%) [10]: 50%
Population Normal (%) [10]: 91%
Population Pyknosed Nuclei (%) [10]: 21%
Population Tubulin-Different-Phenotype (%) [10]: 46%
Total Cell Count [10]: 111
Population Apoptotic (%) [11]: 56%
Population Fragmented Nuclei (%) [11]: 28%
Population Healthy Nuclei (%) [11]: 60%
Population Hoechst High Intensity Objects (%) [11]: 11%
Population Membrane Permeable-Phenotype (%) [11]: 0%
Population Mitochondria Different-Phenotype (%) [11]: 8%
Population Mitotic Cells (%) [11]: 43%
Population Normal (%) [11]: 88%
Population Pyknosed Nuclei (%) [11]: 11%
Population Tubulin-Different-Phenotype (%) [11]: 48%
Total Cell Count [11]: 321
Population Apoptotic (%) [12]: 51%
Population Fragmented Nuclei (%) [12]: 35%
Population Healthy Nuclei (%) [12]: 53%
Population Hoechst High Intensity Objects (%) [12]: 2%
Population Membrane Permeable-Phenotype (%) [12]: 3%
Population Mitochondria Different-Phenotype (%) [12]: 2%
Population Mitotic Cells (%) [12]: 48%
Population Normal (%) [12]: 97%
Population Pyknosed Nuclei (%) [12]: 10%
Population Tubulin-Different-Phenotype (%) [12]: 39%
Total Cell Count [12]: 261
